Source: PubChem BioAssay (several laboratories)
Sampled rows, rich in hits. Any-hit rate of the full collection: about 2.1%.
MC4R ag barr = human MC4R agonism via beta-arrestin; P32245; U2OS MC4R beta-arrestin complementation, luminescence; percent of melanotan II response, DMSO zero; activation, % at 8.9 µM; 0.98% of 360,000 active; AID 540308;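 active = activation above a per-plate cutoff, the mean activation of sample wells on that plate plus 3 SD, cut at about 8% in these data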
TLR4-MyD88 BLA = inhibitors of human TLR4-MyD88 binding | HeLa CL3-4 TLR4/MyD88 BLA complementation, FRET ratio | inhibition, % at 8.4 µM | 0.18% of 200,000 active | AID 861; in the data active = inhibition above about 25%
MC4R antagonist = antagonists of human melanocortin 4 receptor (MC4R). inhibition, % at 6.5 µM. 0.48% of 360,000 active. MC4R-expressing cells, MTII-stimulated cAMP, LANCE TR-FRET;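 active = inhibition above its plate's cutoff, the mean of tested wells on that plate plus 3 SD, cut at about 29% in these data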
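Material – human MC4R-expressing U2OS cells · Repeats – no replicates · Detection – TR-FRET with Eu-cAMP and labeled anti-cAMP, 671 nm · Times – compound 30 min, challenge 1 h, detection 1 h · Compound – single nominal compound dose of 6.5 µM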
TLR9-MyD88 block = blocks human TLR9 binding to MyD88. inhibition, % at 4.98 µM. CHO BLA complementation TLR9-MyD88, CCF4 FRET ratio. AID 504734. 0.21% of 340,000 active. Q9NR96+Q99836;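 active = inhibition above the mean over all tested compounds plus 3 SD, cut at about 21% in these data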
NOD2-RIPK2 inh = inhibitors of human NOD2-RIPK2 interaction; O43353; CHO BLA complementation NOD2-RIPK2, CCF4 ratio; inhibition, % at 4.98 µM; 0.38% of 360,000 active; in the data active = inhibition above about 21%
beta cell repl = MIN6 beta-cell proliferation induction; MIN6 cells proliferation, ATPlite luminescence, 48 h; cells starved in 0.2% serum; 100% = growth in 10% serum; proliferation, % at 10 µM; 0.29% of 330,000 active;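 active = compounds whose signal lies at least 3.5 SD above the mean of all wells on their plate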
NOD2 RIPK2 conf = NOD2-RIPK2 interaction inhibition confirmed; inhibition, % at 4.98 µM; shares compounds with NOD2-RIPK2 inh; 70% of 1,200 active; CHO cells, NOD2-RIPK2 BLA complementation, CCF4 FRET;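 active = mean inhibition across replicates above a set limit taken from the earlier primary screen, cut at about 21% in these data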
BLA counter = NOD2-RIPK2 counterscreen BLA reporter activity | shares compounds with NOD2-RIPK2 inh | 57% of 1,200 active | inhibition, % at 4.98 µM | CHO BLA reporter, CCF4 FRET ratio;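 active = mean inhibition above the low-control mean inhibition plus three low-control SD, cut at about 11% in these data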
Hits are given with their value; – = inactive; · = no result shown; + = active, no number.

SMILES	MC4R ag barr	TLR4-MyD88 BLA	MC4R antagonist	TLR9-MyD88 block	NOD2-RIPK2 inh	beta cell repl	NOD2 RIPK2 conf	BLA counter
COc1ccc(/C=C/C(=O)c2cc(F)ccc2OC(=O)c2ccccc2)cc1OC	–	–	–	–	26	–	–	–
O=C(NC1CCCCC1)c1cnn2c(C(F)(F)F)cc(-c3ccco3)nc12	–	–	–	–	24	–	–	–
COc1ccccc1C(CNC(=O)CNC(=O)c1cccc(Cl)c1)N1CCCC1 (configuration not stated)	–	·	–	–	–	·	·	·
CCOC(=O)c1cc(-c2ccccc2)sc1NC(=O)CSc1nncs1	–	–	–	–	–	–	·	·
O=C(NCc1ccc(Cl)cc1)c1cccc2c1C(=O)N(CC1CCCO1)C2 (configuration not stated)	–	·	–	–	39	–	–	–
CCN(CC)C(=O)c1cc2c(=O)n3cccc(C)c3nc2s1	–	·	–	–	–	–	·	·
Cc1ccc(-c2csc3nc(C)n(-n4c(C)ccc4C)c(=O)c23)o1	–	–	–	–	49	–	–	–
O=S(=O)(c1cnc(Cl)c(Br)c1)N1CCc2ccccc21	–	·	–	–	27	–	35	–
CC(C)CC(C(=O)OCC(=O)Nc1cccc(Cl)c1)N1C(=O)C2CC=CCC2C1=O (configuration not stated)	–	–	–	–	22	–	–	–
NC(=O)COC(=O)CNC(=O)c1cc(Cl)cc([N+](=O)[O-])c1	–	–	–	–	–	–	·	·
CCOc1ccc(-c2cc(N)n(S(=O)(=O)c3cccc4nsnc34)n2)cc1	–	·	–	–	22	–	–	–
CCc1nnc(NC(=O)c2nc(Cl)ccc2Cl)s1	–	·	–	–	–	–	·	·
Cc1[nH]c2ccccc2c1C1=CC(=O)C=CC1=O	–	·	–	–	45	·	62	13
Cn1c(=O)[nH]c(=O)c2c1nc1n2CCN1Cc1ccccc1	–	–	–	–	–	–	·	·
CCN(C(=O)c1cc2c(=O)n3cccc(C)c3nc2s1)C1CCCCC1	–	·	–	–	–	–	·	·
CC(C)NC(=O)NC(=O)COC(=O)c1cccc(OC(F)F)c1	–	–	–	–	–	–	·	·
CC(C)COC(=O)N1CCCCC1c1cc(C(=O)Nc2ccc3c(c2)OCO3)no1 (configuration not stated)	–	·	–	·	–	·	·	·
O=[N+]([O-])c1cc(S(=O)(=O)N2CCCCCC2)ccc1F	–	–	–	–	30	·	54	–
N#Cc1ccc(C(C(=O)NCc2ccccc2)n2c(=O)c(-c3cc4ccccc4[nH]3)nc3ccccc32)cc1 (configuration not stated)	·	·	·	·	58	·	54	72
CC(=O)Nc1ccc(S(=O)(=O)Nc2nc3ccccc3nc2Nc2ccc3ccccc3c2)cc1	–	–	–	–	22	–	–	–
Cc1c(-c2ccccc2Br)nc2ccccc2c1C(=O)O	–	·	–	–	–	·	·	·
CSc1nnnn1-c1c(C)cccc1C	–	·	–	–	–	–	·	·
Cc1cc(OCC(=O)Nc2cccc(S(=O)(=O)NC3=NCCCCC3)c2)ccc1Cl	–	–	–	–	40	–	–	–
CCOC(=O)C(C)(C)Sc1ncnc2nc[nH]c12	–	–	–	–	–	–	·	·
C=CC(=O)N1C/C(=C/c2ccccc2)C(=O)/C(=C\c2ccccc2)C1	–	·	–	–	45	·	43	–
SMILES	MC4R ag barr	TLR4-MyD88 BLA	MC4R antagonist	TLR9-MyD88 block	NOD2-RIPK2 inh	beta cell repl	NOD2 RIPK2 conf	BLA counter
O=C(NCc1ccccc1)C(c1ccc(C(F)(F)F)cc1)n1c(=O)c(-c2cc3ccccc3[nH]2)nc2ccccc21 (configuration not stated)	·	·	·	·	49	·	47	69
COc1ccc(C(=O)NCC(c2ccccc2)N2CCCC2)cc1S(=O)(=O)N1CCOCC1 (configuration not stated)	–	·	–	–	–	–	·	·
CCNC(=O)NC(=O)C(C)N1C(=O)NC(c2ccccc2)(c2ccccc2)C1=O (configuration not stated)	–	·	–	–	+	–	–	–
Nc1cc(=O)[nH]c(SCC(=O)Nc2cc(Cl)cc(Cl)c2)n1	–	–	–	–	–	–	·	·
O=c1c2ccccc2sn1-c1ccccc1	–	–	–	54	77	–	50	–
CCCC(=O)N(C1CC(C)C(C#N)(C#N)C1(C#N)C#N)N(C)C (configuration not stated)	–	·	–	–	57	–	92	14
Cc1nn(-c2ccccc2)c(Cl)c1/C=N/NC(=O)c1ccc(NS(=O)(=O)c2cccs2)cc1	·	–	·	·	·	–	·	·
O=C(NCCN1CCC(n2c(=O)[nH]c3ccccc32)CC1)C(c1ccccc1)c1ccccc1	·	·	·	·	–	·	·	·
CCc1cc2c(=O)nc3n(c2s1)Cc1ccccc1/C3=C(/O)c1ccccc1Cl	–	–	–	–	31	–	–	–
Cc1noc(C)c1NC(=O)N(C)C[C@@H]1Oc2ccc(NC(=O)Cc3cn(C)c4ccccc34)cc2CC(=O)N([C@H](C)CO)C[C@@H]1C	–	·	–	–	–	–	·	·
CCCCNC(=S)Nc1ccc(-c2nc3ccc(C)cc3s2)cc1	–	–	–	–	23	–	–	–
CC1CCCCC1NC(=O)CCNS(=O)(=O)c1ccc(Cl)cc1 (configuration not stated)	–	·	–	–	–	–	·	·
CCOC(=O)CSc1[nH]c2cc(OC)ccc2c1[N+](=O)[O-]	–	–	–	–	–	–	·	·
CCc1ccc(C(=O)COC(=O)c2cnc(C)cn2)cc1	–	–	–	–	–	–	·	·
Cc1ccccc1CS(=O)(=O)c1nnc([C@H](Cc2ccccc2)NC(=O)OC(C)(C)C)o1	–	–	–	–	57	–	50	–
COc1ccc(-c2cc(=O)oc3cc4occ(C)c4cc23)cc1	–	–	–	–	–	–	·	·
Cc1ccc(S(=O)(=O)N2C(=O)C(C)SC2=Nc2ccccc2)cc1 (configuration not stated)	–	–	–	–	41	–	–	–
O=C(NCc1ccc2c(c1)OCO2)C(=O)NCC1OCCN1S(=O)(=O)c1ccccc1 (configuration not stated)	–	·	–	–	–	–	·	·
Cc1ccc(-c2noc(CCC(=O)NCCCN3CCN(c4cccc(Cl)c4)CC3)n2)cc1	–	–	–	–	29	–	–	–
O=C(NCc1ccco1)C(=O)c1c[nH]c2ccccc12	–	–	–	–	32	–	–	–
COC(=O)c1ccc(NC(=O)CSc2nc3cccnc3n2C)cc1	–	–	–	–	–	–	·	·
c1ccc(-c2cc3ccccc3nc2N2CCCC2)cc1	–	–	–	–	–	–	·	·
